Activity calls are given as the source filed them. The rule behind the calls is not given here. Some results are limits rather than exact numbers.

Data set [1] is described as follows: Oral bioavailability in mini pig at 10 mg/kg. It is filed as ADME, organism-based, Sus scrofa. The note with it: in vivo.
The nature of data set [2]: Volume of distribution at steady state in rat at 0.5 mg/kg, iv. It is filed as ADME, organism-based. The note with it: in vivo, read-out: Vdss.
The target in another data set is T1, Glucocorticoid receptor (Homo sapiens, UniProt P04150).
T1 sequence (P04150 whole entry): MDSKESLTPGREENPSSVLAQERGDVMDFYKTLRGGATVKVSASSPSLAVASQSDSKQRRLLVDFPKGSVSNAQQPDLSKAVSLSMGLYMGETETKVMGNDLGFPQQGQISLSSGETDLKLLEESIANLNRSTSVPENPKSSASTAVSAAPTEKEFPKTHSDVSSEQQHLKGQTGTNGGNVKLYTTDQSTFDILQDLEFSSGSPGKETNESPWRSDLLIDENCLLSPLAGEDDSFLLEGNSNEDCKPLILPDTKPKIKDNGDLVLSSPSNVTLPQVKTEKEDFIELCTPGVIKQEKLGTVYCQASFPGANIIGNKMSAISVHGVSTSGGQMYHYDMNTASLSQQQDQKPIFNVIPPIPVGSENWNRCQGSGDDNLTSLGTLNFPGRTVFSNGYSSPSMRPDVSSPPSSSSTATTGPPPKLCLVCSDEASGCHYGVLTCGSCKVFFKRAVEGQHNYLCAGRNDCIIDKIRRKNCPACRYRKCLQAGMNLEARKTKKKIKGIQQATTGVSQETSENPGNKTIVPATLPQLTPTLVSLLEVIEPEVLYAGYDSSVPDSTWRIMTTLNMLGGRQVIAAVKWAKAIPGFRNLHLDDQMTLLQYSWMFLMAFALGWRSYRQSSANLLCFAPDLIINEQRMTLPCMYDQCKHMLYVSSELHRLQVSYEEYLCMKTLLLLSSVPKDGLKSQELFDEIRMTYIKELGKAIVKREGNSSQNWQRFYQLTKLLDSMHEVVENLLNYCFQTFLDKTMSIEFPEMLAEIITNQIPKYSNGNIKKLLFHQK
The data set can be described thus: Antagonist activity at GR in human PBMC assessed as reduction in dexamethasone-induced GILZ gene expression incubated for 6 hrs by RT-qPCR method. The data set is classed as cell-based. (In general: Quantitative PCR measures a nucleic acid by following its amplification.)

Data set [3] can be described thus: AUC in rat at 5 mg/kg, po. It is filed as ADME, organism-based. To be noted: in vivo.
A further data set addresses T2, Estrogen receptor (Homo sapiens, UniProt P03372).
T2 sequence (P03372 whole entry): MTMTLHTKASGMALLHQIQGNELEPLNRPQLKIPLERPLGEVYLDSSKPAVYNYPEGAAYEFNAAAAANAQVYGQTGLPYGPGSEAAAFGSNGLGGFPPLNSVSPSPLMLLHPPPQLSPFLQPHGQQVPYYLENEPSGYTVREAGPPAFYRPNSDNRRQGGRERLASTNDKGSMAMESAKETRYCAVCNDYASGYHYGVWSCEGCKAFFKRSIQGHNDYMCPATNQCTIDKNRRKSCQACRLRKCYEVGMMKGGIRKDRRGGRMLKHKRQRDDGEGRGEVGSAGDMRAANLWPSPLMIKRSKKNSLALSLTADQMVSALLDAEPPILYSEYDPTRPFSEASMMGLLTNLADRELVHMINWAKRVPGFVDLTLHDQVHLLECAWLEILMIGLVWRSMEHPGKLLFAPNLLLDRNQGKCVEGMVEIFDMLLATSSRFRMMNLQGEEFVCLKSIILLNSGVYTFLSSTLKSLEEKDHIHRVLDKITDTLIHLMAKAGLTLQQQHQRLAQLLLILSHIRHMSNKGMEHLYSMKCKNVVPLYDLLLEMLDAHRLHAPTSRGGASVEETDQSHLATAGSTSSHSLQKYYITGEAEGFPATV
The data set can be described thus: Binding affinity to untagged human recombinant full length ERalpha expressed in insect cells up to 1 uM by Fluormone ES2 Green displacement based assay.

The nature of data set [4]: Unbound fraction in human plasma relative to mifepristone. The data set is classed as ADME, cell-free.
A further data set addresses T3, Progesterone receptor (Homo sapiens, UniProt P06401).
T3 sequence (P06401 whole entry): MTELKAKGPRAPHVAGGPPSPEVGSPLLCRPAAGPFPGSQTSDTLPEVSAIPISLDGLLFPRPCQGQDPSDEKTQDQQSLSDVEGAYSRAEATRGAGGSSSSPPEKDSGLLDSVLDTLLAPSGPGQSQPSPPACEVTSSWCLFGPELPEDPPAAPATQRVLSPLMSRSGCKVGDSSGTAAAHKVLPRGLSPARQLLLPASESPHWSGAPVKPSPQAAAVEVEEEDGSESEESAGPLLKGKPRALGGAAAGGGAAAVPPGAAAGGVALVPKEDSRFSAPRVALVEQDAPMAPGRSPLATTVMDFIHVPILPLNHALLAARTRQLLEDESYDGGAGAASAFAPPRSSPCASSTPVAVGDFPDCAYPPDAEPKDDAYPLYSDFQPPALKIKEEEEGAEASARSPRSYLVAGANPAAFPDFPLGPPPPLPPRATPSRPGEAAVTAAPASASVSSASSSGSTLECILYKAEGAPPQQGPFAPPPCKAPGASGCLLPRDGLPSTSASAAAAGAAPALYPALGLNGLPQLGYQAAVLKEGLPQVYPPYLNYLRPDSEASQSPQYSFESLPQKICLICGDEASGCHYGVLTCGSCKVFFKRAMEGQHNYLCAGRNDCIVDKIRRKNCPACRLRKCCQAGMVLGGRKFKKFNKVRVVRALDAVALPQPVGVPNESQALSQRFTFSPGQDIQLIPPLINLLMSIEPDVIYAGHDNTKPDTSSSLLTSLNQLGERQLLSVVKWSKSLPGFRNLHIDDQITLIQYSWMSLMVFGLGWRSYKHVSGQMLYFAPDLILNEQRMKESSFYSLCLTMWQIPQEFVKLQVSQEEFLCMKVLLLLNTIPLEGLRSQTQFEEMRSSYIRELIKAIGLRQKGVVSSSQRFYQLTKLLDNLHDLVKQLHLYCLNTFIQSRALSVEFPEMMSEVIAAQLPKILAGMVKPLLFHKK
The data set is described as follows: Agonist activity at human PR expressed in CHO-K1 cells incubated for 20 hrs by luciferase reporter gene assay. It is filed as cell-based. To be noted: cho-k1, 20 h. (In general: In a reporter assay the amount or activity of a reporter protein is the signal.)

For a further data set, the target named is Cytochrome P450 2C9 (Homo sapiens, UniProt P11712). The data set can be described thus: Inhibition of CYP2C9 (unknown origin) using […] as substrate. The data set is classed as ADME.
A further data set deals with OVCAR-5. The data set can be described thus: Potentiation of gemcitabine-induced antitumor activity against human OVCAR5 cells xenografted in chronic cortisol treated nude mouse assessed as reduction in tumor volume at 75 mg/kg, po BID dosed via gavage co-treated with gencitabine at 100 mg/kg dosed every 3 days for 4 doses. It is filed as functional, organism-based. A digest of the protocol:
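Cortisol given in drinking water at 100 mg/L before tumor implantation and throughout the study. Mice bearing established OVCAR5 xenografts, n = 10 per group. Gemcitabine 100 mg/kg and carboplatin 60 mg/kg given every 3 days for 4 doses. Antagonist given at 75 mg/kg twice daily by oral gavage for the whole study. Tumor volume tracked, mean ± SEM, with significance assessed on day 21.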
(In general: In xenograft studies the graft and the host belong to different species.)

Sequence of Cytochrome P450 2C9 (P11712 whole entry): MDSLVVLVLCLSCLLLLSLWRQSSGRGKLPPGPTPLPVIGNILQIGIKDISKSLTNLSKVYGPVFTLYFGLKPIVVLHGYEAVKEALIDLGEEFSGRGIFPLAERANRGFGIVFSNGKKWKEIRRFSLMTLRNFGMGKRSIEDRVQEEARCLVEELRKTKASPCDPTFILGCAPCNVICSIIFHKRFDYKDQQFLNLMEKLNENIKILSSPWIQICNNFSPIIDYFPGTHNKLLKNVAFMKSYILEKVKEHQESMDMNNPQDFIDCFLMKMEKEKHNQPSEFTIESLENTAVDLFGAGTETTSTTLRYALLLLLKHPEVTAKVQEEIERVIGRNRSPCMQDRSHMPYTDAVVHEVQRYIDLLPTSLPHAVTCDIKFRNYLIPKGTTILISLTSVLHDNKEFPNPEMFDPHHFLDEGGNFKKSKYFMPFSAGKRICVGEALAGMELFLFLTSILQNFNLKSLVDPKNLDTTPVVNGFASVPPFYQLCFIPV

The term bioavailability denotes dose-corrected exposure relative to a reference, in per cent. Read a low bioavailability as poor availability. One may read the IC50 as the midpoint of a concentration-inhibition curve. By AUC is commonly meant concentration integrated over time. A higher AUC goes with more exposure. Consider `CC(C)N(C)c1ccc([C@H]2C[C@@]3(C)[C@@H](CC[C@@]3(O)C#CC(C)(C)C)[C@@H]3CCC4=CC(=O)CC[C@@H]4[C@H]32)cc1`, for which the bioavailability in [1] came to 20%. Besides, the Vd in data set [2] came to 4.6 L/kg. Besides, the IC50 was 24.9 nM at Glucocorticoid receptor and above 10000 nM on Cytochrome P450 2C9. In [3], this compound had an area under the curve (AUC) of 635 ng·h/mL. For the same compound, the Activity entry at Estrogen receptor and on Progesterone receptor was “Not Active” in each case. In addition, in data set [4], the Ratio stood at 10. In addition, the result in the data set on OVCAR-5 was Active.

The record behind these values is ChEMBL document CHEMBL4145686, “Discovery of a Potent and Selective Steroidal Glucocorticoid Receptor Antagonist (ORIC-101)” (J Med Chem, 2018).
